Source: ChEMBL document CHEMBL3526050, “Elucidation of the metabolic pathways and the resulting multiple metabolites of almorexant, a dual orexin receptor antagonist, in humans” (Drug Metab Dispos, 2013)
Several values for one entry are separate records, joined by “and”; a condition that tells them apart may be missing. Equal values may be shown once. Blank lines part the entries; values can stand above or below the compound they belong to.

What was measured:
Conditions in all cases: in vivo
[1] = system: Homo sapiens; assay: Drug level in healthy human treated with [14C]almorexant at 200 mg, po dosed as single dose relative to almorexant; assay type: ADME, organism-based
In short: (§1)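 Plasma from 6 subjects given one 200 mg oral 14C dose, pooled over at least 2 time points and acetonitrile-precipitated. Radio-LC-MS/MS used a C18 column with ammonium formate pH 4.0/acetonitrile gradient and 0.15-min fractions scintillation-counted. Peak radioactivity converted to ng-equivalents/mL to give AUC0-t. Co-eluting metabolites grouped and expressed relative to parent AUC and to total radioactivity.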

[2] = system: Homo sapiens; assay: AUC (0 to t) in healthy human treated with [14C]almorexant at 200 mg, po dosed as single dose; assay type: ADME, organism-based, Plasma; in short: as §1
[3] = Tmax in healthy human at 200 mg, po dosed as single dose; assay type: ADME, organism-based
In short: (§2)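 Plasma parent and metabolites M3, M5, M6, M8 after one 200 mg oral 14C dose in 6 fasted male subjects, sampled 0.17–240 h. Validated LC-MS/MS with penta-deuterated internal standards and positive ESI. Low range 0.4/1.0–100 ng/mL using supported liquid extraction, high range 50–1000 ng/mL using protein precipitation. Noncompartmental analysis, geometric means (95% CI), Tmax median (range).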

[4] = system: Homo sapiens; assay: Tlast in healthy human treated with [14C]almorexant at 200 mg, po dosed as single dose; assay type: ADME, organism-based; in short: as §1
[5] = system: Homo sapiens; assay: Drug level in healthy human treated with [14C]almorexant at 200 mg, po dosed as single dose relative to total radioactivity; assay type: ADME, organism-based; in short: as §1
[6] = system: Plasma; assay: Drug level in plasma of healthy human treated with [14C]almorexant at 200 mg, po dosed as single dose; assay type: ADME, organism-based; in short: as §1
[7] = system: Homo sapiens; assay: Cmax in healthy human treated with [14C]almorexant at 200 mg, po dosed as single dose; assay type: ADME, organism-based; design: dose 200 mg, route oral
[8] = system: Homo sapiens; assay: Tmax in healthy human treated with [14C]almorexant at 200 mg, po dosed as single dose; assay type: ADME, organism-based; in short: as §2
[9] = system: Homo sapiens; assay: Half life in healthy human treated with [14C]almorexant at 200 mg, po dosed as single dose; assay type: ADME, organism-based; in short: as §2
[10] = Drug level in feces of healthy human treated with [14C]almorexant at 200 mg, po dosed as single dose; assay type: ADME, organism-based
In short: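 Feces pooled by weight across 6 subjects (0–48 to 192–332 h) and extracted three times with acetonitrile, then dried and reconstituted. Analyzed by radio-LC-MS/MS with a methanol/acetonitrile gradient and scintillation-counted fractions. Procedural recovery was 73.0%. Reported as percent of administered radioactive dose.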

[11] = system: Homo sapiens; assay: AUC (0 to infinity) in healthy human treated with [14C]almorexant at 200 mg, po dosed as single dose; assay type: ADME, organism-based, Plasma; design: dose 200 mg, route oral, time infinity

Drug uptake [1]: 28.1%
AUCt [2]: 17.2 ng.Eq.hr/ml
Tmax [3]: 1.6 h
Tlast [4]: 1.6 h
Drug uptake [5]: 0.03%
Drug metabolism [6]: metabolite_detected
Compound: COc1cc2c(cc1OC)[C@H](CC(O)c1ccc(C(F)(F)F)cc1)N([C@@H](C(N)=O)c1ccccc1)CC2 (stereo partly specified)

Cmax [7]: 80.4 ng/mL
Tmax [8]: 0.9 h
t1/2 [9]: 26.3 h
Drug metabolism [10]: metabolite_detected
AUC [11]: 282 ng·h/mL
Drug metabolism [6]: metabolite_detected
Compound: CNC(=O)[C@@H](c1ccccc1)[n+]1ccc2cc(OC)c(OC)cc2c1CCc1ccc(C(F)(F)F)cc1

Drug metabolism [10]: metabolite_detected
Drug metabolism [6]: metabolite_detected
Compound: COc1cc2cc[n+]([C@@H](C(N)=O)c3ccccc3)c(CCc3ccc(C(F)(F)F)cc3)c2cc1OC

Drug uptake [1]: 541%
AUCt [2]: 331 ng.Eq.hr/ml
Cmax [7]: 99.4 ng/ml and 49 ng.Eq/ml
Tmax [8]: 1.5 h
t1/2 [9]: 10.4 h
Tlast [4]: 11 h
Drug uptake [5]: 0.61%
AUC [11]: 1039 ng·h/mL
Drug metabolism [6]: metabolite_detected
Compound: COc1cc2c(cc1OC)[C@H](CCc1ccc(C(F)(F)F)cc1)NCC2

Drug metabolism [6]: metabolite_detected
Compound: COc1cc2c(cc1O)[C@H](CCc1ccc(C(F)(F)F)cc1)NCC2

Drug metabolism [6]: metabolite_detected
Compound: COc1cc2ccnc(CCc3ccc(C(F)(F)F)cc3)c2cc1OC

Drug metabolism [6]: metabolite_detected
Compound: COc1cc2c(cc1OC)[C@H](CC(O)c1ccc(C(F)(F)F)cc1)NCC2 (stereo partly specified)
